Data taken from ChEMBL document CHEMBL1157556, “Synthesis and biological screening of a combinatorial library of beta-chlorovinyl chalcones as anticancer, anti-inflammatory and antimicrobial agents” (Bioorg Med Chem, 2010).
Values after ≈ are worked out from the molar mass of the structure shown.

Assays:
Penicillium chrysogenum = test: Antifungal activity against Penicillium chrysogenum MTCC 1996 at 100 ug/ml after 48 hrs agar diffusion method; format: functional; details: for zone of inhibition at 100 µg/mL: MTCC 1996, 48 h, read-out: IZ
Summary of the method: (§1)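 Fungal spore suspensions in sterile distilled water adjusted to 10⁶ cfu/mL; 0.1 mL spread on Sabouraud dextrose agar. Wells of 6 mm filled with 0.1 mL compound dilution in DMSO. DMSO (1%) control; nystatin (30 µg/mL) reference. Duplicate plates incubated at 28 °C for 48 h. Activity read as inhibition zone diameter in mm.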

THP-1 [1] = test: Antiinflammatory activity in human THP1 cells assessed as inhibition of LPS-induced TNFalpha release at 10 uM after 24 hrs by ELISA; format: functional; details: THP-1, 24 h
Summary of the method: (§2)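 THP-1 cells grown in RPMI 1640 with 10% FBS, penicillin and streptomycin, then PMA-differentiated. Compounds in 0.5% DMSO preincubated 30 min at 37 °C before LPS (E. coli 0127:B8) stimulation. TNF-α and IL-6 release measured by kit per the manufacturer (BD Biosciences). Percent inhibition calculated relative to control. Dexamethasone 1 µM as reference.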

Klebsiella pneumoniae [2] = test: Antibacterial activity against Klebsiella pneumoniae NCIM 2957 at 50 ug/ml after 24 hrs agar diffusion method; format: functional; details: NCIM 2957, 24 h, read-out: IZ
Summary of the method: (§3)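 Agar well diffusion on Mueller Hinton agar seeded with 0.1 mL of a 10⁵ cfu/mL suspension in 0.85% saline. Compounds dissolved in DMSO, final concentrations 25–250 µg/mL, 0.1 mL loaded per 6 mm well. DMSO (1%) control; tetracycline (10 µg/mL) reference. Duplicate plates incubated 24 h at 37 °C. Inhibition zone read in mm. MIC taken as lowest concentration giving complete growth inhibition.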

Staphylococcus aureus [3] = test: Antibacterial activity against Staphylococcus aureus MTCC 96 after 24 hrs; format: functional; details: MTCC 96, 24 h; summary of the method: as §3
THP-1 [4] = test: Cytotoxicity against human THP1 cells assessed as CCK8 release at 10 uM after 24 hrs by ELISA; format: cell-based; details: thp-1, 24 h
Summary of the method: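 Same THP-1 cytokine-assay cells, with compounds in 0.5% DMSO and LPS stimulation, were scored in parallel for cytotoxicity by CCK-8.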

Escherichia coli [5] = test: Antibacterial activity against Escherichia coli MTCC 1650 at 50 ug/ml after 24 hrs agar diffusion method; format: functional; details: MTCC 1650, 24 h, read-out: IZ; summary of the method: as §3
Staphylococcus aureus [6] = test: Antibacterial activity against Staphylococcus aureus MTCC 96 at 50 ug/ml after 24 hrs agar diffusion method; format: functional; details: MTCC 96, 24 h, read-out: IZ; summary of the method: as §3
PANC-1 = test: Anticancer activity against human PANC1 cells at 10 uM after 48 hrs by propidium iodide fluorescence assay; format: functional
Summary of the method: (§4)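 Propidium iodide DNA-fluorescence assay. Seeding 3000–7500 cells/well, 24 h recovery at 37 °C in 5% CO₂. Compounds in 0.1% DMSO added to triplicate wells at 10 µM. Flavopiridol 700 nM and gemcitabine 500 nM as reference inhibitors. Plates frozen at −80 °C for 24 h, thawed to room temperature, fluorescence read at excitation 530 nm and emission 620 nm. Percent cytotoxicity calculated.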

Trichoderma viride = test: Antifungal activity against Trichoderma viride MTCC 167 at 100 ug/ml after 48 hrs agar diffusion method; format: functional; details: for zone of inhibition at 100 µg/mL: MTCC 167, 48 h, read-out: IZ; summary of the method: as §1
Proteus vulgaris [7] = test: Antibacterial activity against Proteus vulgaris MTCC 1771 at 50 ug/ml after 24 hrs agar diffusion method; format: functional; details: MTCC 1771, 24 h, read-out: IZ; summary of the method: as §3
Calu-1 = test: Anticancer activity against human Calu1 cells at 10 uM after 48 hrs by propidium iodide fluorescence assay; format: functional; summary of the method: as §4
HCT-116 = test: Anticancer activity against human HCT116 cells at 10 uM after 48 hrs by propidium iodide fluorescence assay; format: functional; summary of the method: as §4
Aspergillus flavus = test: Antifungal activity against Aspergillus flavus MTCC 2501 at 100 ug/ml after 48 hrs agar diffusion method; format: functional; details: for zone of inhibition at 100 µg/mL: MTCC 2501, 48 h, read-out: IZ; summary of the method: as §1
Bacillus subtilis [8] = test: Antibacterial activity against Bacillus subtilis MTCC 1789 after 24 hrs; format: functional; details: MTCC 1789, 24 h; summary of the method: as §3
THP-1 [9] = test: Antiinflammatory activity in human THP1 cells assessed as inhibition of LPS-induced IL6 release at 10 uM after 24 hrs by ELISA; format: functional; details: THP-1, 24 h; summary of the method: as §2
Escherichia coli [10] = test: Antibacterial activity against Escherichia coli MTCC 1650 after 24 hrs; format: functional; details: MTCC 1650, 24 h; summary of the method: as §3
Proteus vulgaris [11] = test: Antibacterial activity against Proteus vulgaris MTCC 1771 after 24 hrs; format: functional; details: MTCC 1771, 24 h; summary of the method: as §3
Bacillus subtilis [12] = test: Antibacterial activity against Bacillus subtilis MTCC 1789 at 50 ug/ml after 24 hrs agar diffusion method; format: functional; details: MTCC 1789, 24 h, read-out: IZ; summary of the method: as §3
Klebsiella pneumoniae [13] = test: Antibacterial activity against Klebsiella pneumoniae NCIM 2957 after 24 hrs; format: functional; details: NCIM 2957, 24 h; summary of the method: as §3
ACHN = test: Anticancer activity against human ACHN cells at 10 uM after 48 hrs by propidium iodide fluorescence assay; format: functional; summary of the method: as §4
NCI-H460 = test: Anticancer activity against human H460 cells at 10 uM after 48 hrs by propidium iodide fluorescence assay; format: functional; summary of the method: as §4
Aspergillus niger = test: Antifungal activity against Aspergillus niger MTCC 1781 at 100 ug/ml after 48 hrs agar diffusion method; format: functional; details: for zone of inhibition at 100 µg/mL: MTCC 1781, 48 h, read-out: IZ; summary of the method: as §1
Candida albicans = test: Antifungal activity against Candida albicans MTCC 227 at 100 ug/ml after 48 hrs agar diffusion method; format: functional; details: MTCC 227, 48 h, read-out: IZ; summary of the method: as §1

| Compound | zone of inhibition at 100 µg/mL (Penicillium chrysogenum) | inhibition at 10 µM (THP-1 [1]) | zone of inhibition at 50 µg/mL (Klebsiella pneumoniae [2]) | MIC (Staphylococcus aureus [3]) | Activity (THP-1 [4]) | zone of inhibition at 50 µg/mL (Escherichia coli [5]) | zone of inhibition at 50 µg/mL (Staphylococcus aureus [6]) | Activity (PANC-1) | zone of inhibition at 100 µg/mL (Trichoderma viride) | Activity (Calu-1) | Activity (HCT-116) | zone of inhibition at 100 µg/mL (Aspergillus flavus) | MIC (Bacillus subtilis [8]) | inhibition at 10 µM (THP-1 [9]) | MIC (Escherichia coli [10]) | MIC (Proteus vulgaris [11]) | zone of inhibition at 50 µg/mL (Bacillus subtilis [12]) | MIC (Klebsiella pneumoniae [13]) | Activity (ACHN) | Activity (NCI-H460) | also measured |
| --- | --- | --- | --- | --- | --- | --- | --- | --- | --- | --- | --- | --- | --- | --- | --- | --- | --- | --- | --- | --- | --- |
| COc1ccc(C(=O)/C=C/C=C(\Cl)c2ccc(Cl)cc2)c(OC)c1 | 14 mm | 0% | 15 mm | 50 µg/mL (≈ 138 µM) | 0% | 10 mm | 13 mm | 32% | 12 mm | 32% | 26% | 12 mm | 50 µg/mL (≈ 138 µM) | 43% | 50 µg/mL (≈ 138 µM) | 50 µg/mL (≈ 138 µM) | 14 mm | 50 µg/mL (≈ 138 µM) | 37% | 21% | zone of inhibition at 50 µg/mL (Proteus vulgaris [7]): 18 mm; zone of inhibition at 100 µg/mL (Aspergillus niger): 14 mm |
| NYSTATIN |  |  |  |  |  |  |  |  |  |  |  |  |  |  |  |  |  |  |  |  | inhibition zone (IZ) (Penicillium chrysogenum): 14 mm; inhibition zone (IZ) (Trichoderma viride): 12 mm; inhibition zone (IZ) (Aspergillus flavus): 16 mm; inhibition zone (IZ) (Aspergillus niger): 13 mm |
| CN(C)[C@@H]1C(O)=C(C(N)=O)C(=O)[C@@]2(O)C(O)=C3C(=O)c4c(O)cccc4[C@@](C)(O)[C@H]3C[C@@H]12 [TETRACYCLINE] |  |  | 20 mm |  |  | 15 mm | 18 mm |  |  |  |  |  |  |  |  |  | 18 mm |  |  |  | zone of inhibition at 50 µg/mL (Proteus vulgaris [7]): 16 mm |
| COc1ccc(C(=O)/C=C/C=C(\Cl)c2cccc(Cl)c2)c(OC)c1 | 10 mm | 0% | 16 mm | 50 µg/mL (≈ 138 µM) | 0% | 12 mm | 16 mm | 32% | 13 mm | 40% | 37% | 15 mm | 50 µg/mL (≈ 138 µM) | 7% | 50 µg/mL (≈ 138 µM) | 50 µg/mL (≈ 138 µM) | 18 mm | 50 µg/mL (≈ 138 µM) | 32% | 31% | zone of inhibition at 50 µg/mL (Proteus vulgaris [7]): 13 mm; zone of inhibition at 100 µg/mL (Candida albicans): 10 mm; zone of inhibition at 100 µg/mL (Aspergillus niger): 14 mm |
| COc1ccc(C(=O)/C=C/C=C(\Cl)c2ccc(OC)cc2OC)cc1 |  | 0% |  | 50 µg/mL (≈ 139 µM) | 35% | 10 mm |  | 7% | 12 mm | 7% | 0% | 10 mm | 50 µg/mL (≈ 139 µM) | 40% | 50 µg/mL (≈ 139 µM) | 50 µg/mL (≈ 139 µM) | 12 mm | 50 µg/mL (≈ 139 µM) | 33% | 15% | zone of inhibition at 100 µg/mL (Aspergillus niger): 11 mm |
| COc1ccc(C(=O)/C=C/C=C(\Cl)c2ccc(Br)cc2)cc1 | 12 mm | 66% | 11 mm | 50 µg/mL (≈ 132 µM) | 30% |  | 12 mm | 25% | 8 mm | 29% | 20% | 8 mm | 50 µg/mL (≈ 132 µM) | 97% | 50 µg/mL (≈ 132 µM) | 50 µg/mL (≈ 132 µM) |  | 50 µg/mL (≈ 132 µM) | 39% | 20% |  |
